The text below walks through data of ChEMBL document CHEMBL1914454, “Novel N-linked aminopiperidine inhibitors of bacterial topoisomerase type II: broad-spectrum antibacterial agents with reduced hERG activity” (J Med Chem, 2011).

SMILES strings stand for the structures. ≈ marks a conversion by molar mass, not a printed value.

Series [1] in a line: Half life in Beagle dog at 3 mg/kg, iv. It is filed as ADME, organism-based, Canis lupus familiaris. More on the design: dose 3 mg/kg, route intravenous. Conditions: in vivo. Summed up:
(§1)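 Plasma was sampled from 0 to 24 h and drug measured by LC–MS/MS. Parameters came from noncompartmental analysis.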

A short description of series [2]: Octanol-phosphate buffer partition coefficient, log D of the compound at pH 7.4 by LC/MS/UV analysis. Conditions: octanol/phosphate buffer.
In series [3] the test system is Mus musculus. Description: AUC (infinity) in Staphylococcus aureus ARC516 infected in CD1 mouse neutropenic thigh infection model at 24 mg/kg, ip qd by LC-MS/MS analysis. It is filed as ADME, organism-based. More on the design: time infinity, dose 24 mg/kg, route intraperitoneal. The conditions noted are these: in vivo. Summed up: (§2)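 CD-1 mice made neutropenic with ip cyclophosphamide (150 mg/kg day −4, 100 mg/kg day −1), thigh-infected with S. aureus ARC516 (target 5 × 10⁵ cfu/thigh). Dosed ip once daily starting 2 h post-infection, in 5% dextrose with lactic acid, pH 5.0. Groups of three sacrificed at timed intervals; cardiac-puncture blood; plasma analysed by LC-MS/MS; noncompartmental analysis.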

Series [4] relates to Mus musculus. In words: AUC (infinity) in Staphylococcus aureus ARC516 infected in CD1 mouse neutropenic thigh infection model at 12 mg/kg, ip qd by LC-MS/MS analysis. It is filed as ADME, organism-based. More on the design: time infinity, dose 12 mg/kg, route intraperitoneal. Conditions: in vivo. The procedure, abridged: as §2
In series [5] the target is Voltage-gated inwardly rectifying potassium channel KCNH2 (Homo sapiens, UniProt Q12809). Description: Inhibition of human ERG by ionworks HT assay.
Voltage-gated inwardly rectifying potassium channel KCNH2, sequence (Q12809 whole entry): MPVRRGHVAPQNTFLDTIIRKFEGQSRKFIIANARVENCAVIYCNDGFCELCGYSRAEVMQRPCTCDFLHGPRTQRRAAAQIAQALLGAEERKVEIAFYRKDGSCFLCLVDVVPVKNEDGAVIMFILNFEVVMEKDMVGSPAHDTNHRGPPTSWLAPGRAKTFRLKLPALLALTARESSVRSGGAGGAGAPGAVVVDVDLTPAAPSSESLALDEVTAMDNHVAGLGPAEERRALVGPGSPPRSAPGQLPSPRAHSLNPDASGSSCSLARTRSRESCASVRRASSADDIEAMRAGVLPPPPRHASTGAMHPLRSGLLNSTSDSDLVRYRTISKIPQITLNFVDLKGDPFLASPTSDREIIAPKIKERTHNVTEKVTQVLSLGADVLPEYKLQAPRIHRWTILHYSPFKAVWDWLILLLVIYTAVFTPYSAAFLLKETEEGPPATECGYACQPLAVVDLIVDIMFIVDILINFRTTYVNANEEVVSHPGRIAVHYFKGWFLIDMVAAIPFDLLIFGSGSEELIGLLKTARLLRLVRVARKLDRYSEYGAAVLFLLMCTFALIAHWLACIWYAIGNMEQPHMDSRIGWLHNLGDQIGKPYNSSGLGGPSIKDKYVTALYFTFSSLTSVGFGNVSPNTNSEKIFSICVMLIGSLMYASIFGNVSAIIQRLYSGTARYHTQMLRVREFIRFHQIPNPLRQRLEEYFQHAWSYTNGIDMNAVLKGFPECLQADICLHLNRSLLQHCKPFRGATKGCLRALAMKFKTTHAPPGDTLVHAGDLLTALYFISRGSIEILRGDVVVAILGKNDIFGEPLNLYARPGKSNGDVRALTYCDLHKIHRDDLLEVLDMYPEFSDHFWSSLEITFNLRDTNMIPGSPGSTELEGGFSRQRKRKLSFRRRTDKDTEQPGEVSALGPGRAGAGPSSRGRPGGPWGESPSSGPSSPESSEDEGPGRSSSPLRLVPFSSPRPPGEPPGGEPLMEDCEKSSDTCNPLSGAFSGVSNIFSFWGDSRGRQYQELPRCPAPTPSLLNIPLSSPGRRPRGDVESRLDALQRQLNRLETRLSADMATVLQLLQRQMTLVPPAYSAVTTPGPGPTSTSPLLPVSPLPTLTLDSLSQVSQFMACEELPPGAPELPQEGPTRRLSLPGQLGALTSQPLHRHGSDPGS
For series [6], the system named is Mus musculus. In words: AUC (infinity) in Staphylococcus aureus ARC516 infected in CD1 mouse neutropenic thigh infection model at 36 mg/kg, ip qd by LC-MS/MS analysis. It is filed as ADME, organism-based. Conditions: in vivo. More on the design: dose 36 mg/kg, route intraperitoneal, time infinity. Summed up:
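Plasma exposure in CD-1 mice, measured for analysis of the efficacy studies. Groups of three mice were sacrificed at timed intervals and whole blood was drawn by cardiac puncture. Plasma compound levels were measured by LC–MS/MS, and parameters were estimated by a noncompartmental model.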

Series [7] in a line: AUC in Beagle dog at 3 mg/kg, iv. Type of series: ADME, organism-based, Canis lupus familiaris. More on the design: dose 3 mg/kg, route intravenous. Conditions: plasma. The procedure, abridged: as §1
Series [8] is described as follows: Fraction unbound in human plasma at 10 uM after 16 hrs by equilibrium dialysis.
Series [9] in a line: Volume of distribution in Beagle dog at 3 mg/kg, iv. Type of series: ADME, organism-based, Canis lupus familiaris. More on the design: dose 3 mg/kg, route intravenous. Conditions: in vivo. Summed up: as §1
The test system of series [10] is Staphylococcus aureus. Description: Antibacterial activity against Staphylococcus aureus ARC516 infected in CD1 mouse neutropenic thigh infection model assessed as 1 log reduction in colony forming unit per […] at 36 mg/kg, ip qd administered 2 hrs post-infection measured 24 hrs post-treatment relative to vehicle treated control. Type of series: functional. The conditions noted are these: route intraperitoneal. The procedure, abridged:
(§3)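 CD-1 mice were made neutropenic with ip cyclophosphamide, 150 mg/kg at 4 days and 100 mg/kg at 1 day before infection. Methicillin-susceptible strain, target inoculum 5 × 10⁵ cfu/thigh. Groups of five received ip drug q.d. in 5% dextrose with lactic acid, pH 5.0, starting 2 h post-infection; five mice got vehicle. At 24 h, thighs were homogenized, plated on tryptic soy agar and incubated at 37 °C overnight for cfu.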

Series [11] can be described thus: Volume of distribution in Wistar Han rat at 4 mg/kg, iv. It is filed as ADME, organism-based. Set-up: dose 4 mg/kg, route intravenous. Conditions: in vivo. The procedure, abridged: (§4)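 Groups of three Wistar Han rats received a bolus injection into a cannulated jugular vein. Serial 200 μL whole-blood samples taken over time; plasma drug measured by LC-MS/MS; parameters estimated by noncompartmental analysis.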

Series [12] can be described thus: Clearance in Wistar Han rat at 4 mg/kg, iv. Type of series: ADME, organism-based. Set-up: dose 4 mg/kg, route intravenous. The conditions noted are these: in vivo. The procedure, abridged:
as §4

A short description of series [13]: Half life in Wistar Han rat at 4 mg/kg, iv. Type of series: ADME, organism-based. Set-up: dose 4 mg/kg, route intravenous. Conditions: in vivo. Summed up: as §4
The subject of series [14] is Staphylococcus aureus. Description: Antibacterial activity against methicillin-susceptible Staphylococcus aureus after 18 to 24 hrs by broth microdilution method. Type of series: functional. The procedure, abridged: (§5)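 Broth microdilution following CLSI guidelines in Mueller Hinton broth. Compounds in DMSO, diluted to 2% DMSO final, 11 doubling dilutions from 64 to 0.06 μg/mL. Incubated at 35 °C for 18−24 h; growth read by absorbance at 620 nm.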

Series [15] is described as follows: Inhibition of Escherichia coli ATPase activity of topoisomerase 4 ParC/ParE subunit assessed as reduction in inorganic phosphate production after 24 hrs by ammonium molybdate/malachite-green based assay. The procedure, abridged:
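Each reaction contained 0.5 nM each of E. coli ParC and ParE, 0.16 mM ATP and 0.005 mg/mL sheared salmon sperm DNA in 20 mM Tris pH 8.0 with 50 mM ammonium acetate, 8.0 mM MgCl₂, 0.5 mM EDTA, 5 mM DTT, 2.5% glycerol and 0.005% Brij-35. Compound dilution series; 24 h at room temperature. Quenched with malachite green; absorbance read at 650 nm. IC50 is the mean of three replicate experiments.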

In the next series the test system is Pseudomonas aeruginosa. Description: Antibacterial activity against Pseudomonas aeruginosa PAO1 after 18 to 24 hrs by broth microdilution method. It is filed as functional. Summed up: as §5
The subject of series [16] is Staphylococcus aureus. Description: Antibacterial activity against Staphylococcus aureus ARC516 infected in CD1 mouse neutropenic thigh infection model assessed as 1 log reduction in colony forming unit per […] at 48 mg/kg, ip qd administered 2 hrs post-infection measured 24 hrs post-treatment relative to vehicle treated control. It is filed as functional. Conditions: route intraperitoneal. Summed up:
as §3

Another series deals with Streptococcus pneumoniae. Description: Antibacterial activity against penicillin-susceptible Streptococcus pneumoniae D39 after 18 to 24 hrs by broth microdilution method. Type of series: functional. Summed up:
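CLSI broth microdilution in 2.2% (w/v) Mueller Hinton broth with 0.65% (v/v) lysed horse blood. Compounds diluted from DMSO to 2% DMSO final, 11 doubling dilutions from 64 to 0.06 μg/mL. Incubated at 35 °C for 18−24 h; read at 620 nm.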

Series [17] deals with Staphylococcus aureus. Description: Antibacterial activity against Staphylococcus aureus ARC516 infected in CD1 mouse neutropenic thigh infection model assessed as 1 log reduction in colony forming unit per […] at 12 mg/kg, ip qd administered 2 hrs post-infection measured 24 hrs post-treatment relative to vehicle treated control. Type of series: functional. Conditions: route intraperitoneal. The procedure, abridged: as §3

The nature of series [18]: Clearance in Beagle dog at 3 mg/kg, iv. Type of series: ADME, organism-based, Canis lupus familiaris. More on the design: dose 3 mg/kg, route intravenous. The conditions noted are these: in vivo. The procedure, abridged:
as §1

Series [19] concerns Staphylococcus aureus. Description: Antibacterial activity against Staphylococcus aureus ARC516 infected in CD1 mouse neutropenic thigh infection model assessed as 1 log reduction in colony forming unit per […] at 24 mg/kg, ip qd administered 2 hrs post-infection measured 24 hrs post-treatment relative to vehicle treated control. It is filed as functional. Conditions: route intraperitoneal. Summed up:
as §3

A further series relates to Escherichia coli. In words: Antibacterial activity against Escherichia coli W3110 after 18 to 24 hrs by broth microdilution method. It is filed as functional. The conditions noted are these: K-12 substr. W3110. The procedure, abridged:
as §5

A short description of series [20]: AUC in Wistar Han rat at 4 mg/kg, iv. It is filed as ADME, organism-based. More on the design: dose 4 mg/kg, route intravenous. Conditions: plasma. The procedure, abridged: as §4
The test system of series [21] is Mus musculus. Description: AUC (infinity) in Staphylococcus aureus ARC516 infected in CD1 mouse neutropenic thigh infection model at 48 mg/kg, ip qd by LC-MS/MS analysis. It is filed as ADME, organism-based. More on the design: dose 48 mg/kg, route intraperitoneal, time infinity. The conditions noted are these: in vivo. Summed up:
as §2

Series [22] relates to Mus musculus. Description: AUC (infinity) in Staphylococcus aureus ARC516 infected in CD1 mouse neutropenic thigh infection model at 20 mg/kg, ip qd by LC-MS/MS analysis. Conditions: in vivo. Set-up: time infinity, dose 20 mg/kg, route intraperitoneal. Type of series: ADME, organism-based. Summed up: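 Exposure in neutropenic CD-1 mice thigh-infected with S. aureus ARC516 (target 5 × 10⁵ cfu/thigh), dosed ip once daily from 2 h post-infection. Groups of three killed at timed intervals; blood taken by cardiac puncture. Plasma drug measured by LC-MS/MS; parameters from a noncompartmental model.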

Series [23] deals with Staphylococcus aureus. Description: Antibacterial activity against Staphylococcus aureus ARC516 infected in CD1 mouse neutropenic thigh infection model assessed as 1 log reduction in colony forming unit per […] at 20 mg/kg, ip qd administered 2 hrs post-infection measured 24 hrs post-treatment relative to vehicle treated control. Conditions: route intraperitoneal. It is filed as functional. Summed up: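 Mice rendered neutropenic with ip cyclophosphamide (150 mg/kg 4 days and 100 mg/kg 1 day before infection), then infected with MSSA ARC516 at a target 5 × 10⁵ cfu/thigh. Groups of five dosed ip once daily from 2 h post-infection; vehicle group of five. At 24 h after treatment start, thighs homogenized and plated on tryptic soy agar, 37 °C overnight, cfu counted.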

Consider `COc1ccc2ncc(=O)n(CCN3CCC(NCc4cc5c(cn4)OCCO5)CC3)c2c1`, for which the figures for the half-life in [1] and in series [13] were 8.3 h and 2.8 h, respectively. In [2], this compound displayed a logD of 0.93. The AUC in the series on Mus musculus [3] turned out to be 0.76 µg/h/mL; in the series with Mus musculus [4] it was 0.47 µg/h/mL; with Mus musculus [6], 1.17 µg/h/mL; in series [7] it was 2.3 µg·h/mL; in series [20], 0.19 µg·h/mL; in the series on Mus musculus [21] it was 1.79 µg/h/mL. The IC50 in series [5] was found to be 19 µM; in [15], 0.005 µM. In [8], this compound gave a fraction unbound at 16 h, 10 µM of 0.57. For the same compound, the Vd in [9] worked out at 11 L/kg; in [11] it was 32 L/kg. Besides, the FC was 1.5 with Staphylococcus aureus [10], 2.79 in the series on Staphylococcus aureus [16], 0.05 with Staphylococcus aureus [17] and 1.17 with Staphylococcus aureus [19]. The clearance in series [12] turned out to be 20.3 L/h/kg; in [18], 1.26 L/h/kg. Also, the MIC turned out to be 0.02 mg/L (≈ 0.0443 µM) in the series on Staphylococcus aureus [14], 4 mg/L (≈ 8.86 µM) in the series with Pseudomonas aeruginosa, 0.06 mg/L (≈ 0.133 µM) in the series with Streptococcus pneumoniae and 0.5 mg/L (≈ 1.11 µM) against Escherichia coli.

Consider `C[C@H]1COc2c(N3CCN(C)CC3)c(F)cc3c(=O)c(C(=O)O)cn1c23.C[C@H]1COc2c(N3CCN(C)CC3)c(F)cc3c(=O)c(C(=O)O)cn1c23.O` [LEVOFLOXACIN], for which the AUC in the series on Mus musculus [22] came to 2.5 µg/h/mL. In addition, the FC in the series with Staphylococcus aureus [23] amounted to 1.46.
